TAAR1 antag – human TAAR1 antagonism. CHO RD-HGA16 TAAR1, Fluo-8 calcium fluorescence, antagonist. 1.5% of 360,000 active. Q96RJ0. inhibition, % at 3 µM;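 active means inhibition above a per-plate cutoff, the mean inhibition of test compounds on that plate plus 3 SD, cut at about 49% in these data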;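 further: 0% = DMSO plus EC80 beta-PEA response and 100% = DMSO alone without agonist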
Target sequence (Q96RJ0 whole entry, looked up): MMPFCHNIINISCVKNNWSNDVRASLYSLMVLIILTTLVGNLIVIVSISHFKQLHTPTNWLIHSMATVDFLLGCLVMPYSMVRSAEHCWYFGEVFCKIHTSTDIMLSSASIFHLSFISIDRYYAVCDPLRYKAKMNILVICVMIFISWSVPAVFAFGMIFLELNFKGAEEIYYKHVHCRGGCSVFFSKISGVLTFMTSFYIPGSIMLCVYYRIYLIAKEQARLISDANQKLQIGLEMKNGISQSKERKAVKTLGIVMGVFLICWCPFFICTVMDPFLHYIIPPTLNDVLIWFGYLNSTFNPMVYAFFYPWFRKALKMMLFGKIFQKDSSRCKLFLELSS
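Material: RD-HGA16 CHO cells with stable hTAAR1 and Gα16; Dosing: single nominal final test compound concentration of 3 µM; Schedule: seeding 17-24 h prior, 75-min 37 °C, 30-min RT dye loading; Detection: kinetic Fluo-8 calcium fluorescence measurement; Measure: % inhibition from peak post-agonist over basal fluorescence ratio; Benchmarks: vehicle and agonist controls.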
V1aR counter – counter-screen for oxytocin receptor agonists: human V1a receptor agonists. P37288. CHO-V1R cells, Fluo-8 calcium fluorescence, agonist mode; 0% DMSO, 100% 3 nM vasopressin. activation, % at 3 µM. 0.25% of 320,000 active;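 active means activation above the mean activation of all tested compounds plus 3 SD, per screening run, cut at about 20% in these data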;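 further: signal is peak over basal fluorescence ratio across a 100 second FLIPR read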
OXTR agonist – human OXTR agonism. P30559. CHO-OTR cells, Fluo-8 calcium fluorescence; normalized: DMSO 0%, oxytocin 100%. activation, % at 3 µM. 0.32% of 320,000 active;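 active means activation above the mean of all tested compounds plus 3 SD, cutoff set per screening run, cut at about 20% in these data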;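 further: peak over basal fluorescence ratio from a 100 s FLIPR kinetic read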
Target sequence (P30559 whole entry, looked up): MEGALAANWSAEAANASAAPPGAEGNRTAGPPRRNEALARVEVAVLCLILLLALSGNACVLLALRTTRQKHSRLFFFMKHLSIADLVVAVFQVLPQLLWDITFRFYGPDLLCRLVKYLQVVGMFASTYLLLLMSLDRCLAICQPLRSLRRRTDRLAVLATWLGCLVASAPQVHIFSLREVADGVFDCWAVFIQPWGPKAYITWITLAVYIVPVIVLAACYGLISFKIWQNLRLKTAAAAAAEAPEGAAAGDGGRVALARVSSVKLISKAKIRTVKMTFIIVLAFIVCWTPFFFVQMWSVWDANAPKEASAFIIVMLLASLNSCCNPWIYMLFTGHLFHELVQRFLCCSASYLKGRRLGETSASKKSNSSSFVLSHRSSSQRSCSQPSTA
OXTR potentiate – human OXTR potentiation; 0.061% of 320,000 active; AID 2445; CHO-OTR cells, Fluo-8 calcium fluorescence, potentiator mode; 0% = oxytocin EC15, 100% = EC100; activation, % at 3 µM; P30559;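 active means activation above that plate's cutoff, the mean activation of tested compounds plus 3 SD, cut at about 6.6% in these data, passing the limit was not always enough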;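 further: 100% uses oxytocin at 75 nM as the full agonist control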
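Dosing: Single dose, 3.0 µM nominal final compound concentration | Material: Human OTR in CHO cells | Technique: Kinetic Fluo-8 calcium fluorescence | Benchmarks: EC15 oxytocin alone as 0%, 75 nM oxytocin as 100% | Probe or stimulus: Oxytocin at about EC15, sub-maximal agonist stimulus | Incubation: Compound 6 min at room temperature before oxytocin, 100 s read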
TAAR1 ag – agonists of human TAAR1; 0.99% of 360,000 active; CHO RD-HGA16 TAAR1, Fluo-8 calcium fluorescence; vehicle wells 0%, saturating PEA agonist 100%; activation, % at 3 µM; AID 624467;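 active means activation above the mean activation of all test compounds in the run plus 3 SD, cut at about 38% in these data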
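System: CHO-derived RD-HGA16 cells with stable Gα16 and human TAAR1. Times: 17-24 h plating, Fluo-8 75 min 37 °C, 30 min RT. Measured by: calcium-sensitive Fluo-8 signal, excitation 470-495, emission 515-575 nm. Read-out basis: % activation relative to PEA EC100 response. Control set: DMSO and PEA EC100. Repeats: no replicates (n 1).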
TAAR1 nonsel count – counter-screen for TAAR1 antagonists: nonselective antagonists | shares compounds with TAAR1 antag | counterscreen cell line, calcium fluorescence, antagonist mode | inhibition, % at 3 µM | 77% of 2,400 active; in the data active means inhibition above about 22%;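 further: CHO-Ga16 host cells stimulated with ATP at an EC80 level; 0% = agonist EC80 plus vehicle and 100% = vehicle without agonist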
TAAR1 antag conf – confirmation of human TAAR1 antagonists; shares compounds with TAAR1 antag; TAAR1-expressing cells, fluorescence antagonist read-out; inhibition, % at 3 µM; 40% of 2,400 active; AID 651785; in the data active means inhibition above about 49%;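 further: CHO-Ga16 host cells challenged with agonist PEA near its EC80; 0% = agonist at EC80 plus vehicle and 100% = vehicle with no agonist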
Ga16 ag counter – nonselective Ga16 agonism, counter-screen; shares compounds with TAAR1 antag; Ga16-expressing cells, calcium fluorescence, agonist counterscreen; activation, % at 3 µM; 18% of 2,400 active; in the data active means activation above about 12%;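 further: 0% = vehicle wells and 100% = saturating stimulus response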
TAAR1 ag count – counter-screen for human TAAR1 antagonists: TAAR1 agonists; shares compounds with TAAR1 antag; hTAAR1 cell line, fluorescence activation, agonist mode; activation, % at 3 µM; 2% of 2,400 active; in the data active means activation above about 37%;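 further: CHO cells stably expressing TAAR1 with calcium dye readout; 0% = DMSO vehicle and 100% = full agonist response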
* = called active by the depositor. Compounds with a hit are over-represented: about 2.3% of the library has one in this group of screens.

`O=C(c1n[nH]c2ccccc12)N1CCN(S(=O)(=O)c2ccccc2)CC1` gave TAAR1 antag 11.0, V1aR counter 2.7, OXTR agonist 1.0, OXTR potentiate -7.8 and TAAR1 ag 3.6.
For Cc1[nH]c2ccccc2c1C(=O)COC(=O)Cn1c(C(F)(F)F)nc2ccccc21 the results were TAAR1 antag 63.9*, V1aR counter 8.1, OXTR agonist 10.2, OXTR potentiate -10.3, TAAR1 ag 15.3, TAAR1 nonsel count 36.8*, TAAR1 antag conf 54.5*, Ga16 ag counter 13.4* and TAAR1 ag count 23.5.
Screening C[C@H](O)[C@@H]1C(=O)N2CCc3c([nH]c4cccc(-c5ccccc5)c34)[C@@H]2C[C@@H]1N(C)CC1CCCCC1 returned TAAR1 antag 12.2 and TAAR1 ag 0.8.
Cc1ccc(S(=O)(=O)N2[C@@H](c3ccc(Cl)cc3)C(C(=O)O)=CC[C@H]2c2cccc(Cl)c2)cc1 was read as TAAR1 antag -8.9, V1aR counter 0.1, OXTR agonist 0.5, OXTR potentiate -5.1 and TAAR1 ag 0.9.
O=C(C[C@@H]1C/C=C\C[C@H](Cc2ccc(F)cc2)C(=O)OC[C@H]2CCCN2C1=O)N[C@H](CO)Cc1ccccc1 was read as TAAR1 antag 61.0*, V1aR counter 0.2, OXTR agonist 1.8, OXTR potentiate -1.9, TAAR1 ag 21.3, TAAR1 nonsel count 23.5*, TAAR1 antag conf 33.4, Ga16 ag counter 5.2 and TAAR1 ag count 1.3.
For Cc1ccccc1NC(=O)Cc1c[nH]c2ccccc12 the results were TAAR1 antag 5.6, V1aR counter 0.0, OXTR agonist -1.0, OXTR potentiate -2.7 and TAAR1 ag 1.9.
`COc1cccc2oc3cc(C#CC4(O)CCCCC4)ccc3c(=O)c12` gave TAAR1 antag 56.7*, V1aR counter -0.8, OXTR agonist -0.9, OXTR potentiate -15.3, TAAR1 ag 22.1, TAAR1 nonsel count 21.6*, TAAR1 antag conf 31.9, Ga16 ag counter 7.5 and TAAR1 ag count 16.8.
`Cc1nc2c(c(=O)c3ccccc3n2C)c(=O)n1C1CCCC1` gave TAAR1 antag 11.4 and TAAR1 ag 11.4.
Screening COc1ccc(-c2cc(C(=O)Nc3ccccc3N3CCOCC3)c3ccccc3n2)cc1OC returned TAAR1 antag 59.3*, V1aR counter -1.8, OXTR agonist -2.7, OXTR potentiate -14.3, TAAR1 ag 5.6, TAAR1 nonsel count 23.6*, TAAR1 antag conf 45.3, Ga16 ag counter 5.7 and TAAR1 ag count 3.2.
For Cc1nn(CCc2nn[nH]n2)c2nc(-c3ccc(Br)cc3)cc(C(F)(F)F)c12 the results were TAAR1 antag 71.4*, V1aR counter 9.7, OXTR agonist 8.0, OXTR potentiate -11.0, TAAR1 ag 1.6, TAAR1 nonsel count 15.9, TAAR1 antag conf 32.9, Ga16 ag counter 1.6 and TAAR1 ag count -3.9.
Screening COc1ccc(NC(=O)N(C)C[C@@H]2OCc3cnnn3CCCC(=O)N([C@@H](C)CO)C[C@@H]2C)cc1 returned TAAR1 antag -14.1 and TAAR1 ag 0.7.
O=C(NNC(=O)c1cccs1)c1ccccn1 was read as TAAR1 antag -3.3 and TAAR1 ag -0.3.
`Cc1ccc(C)n1CCN1CCN(S(=O)(=O)c2ccc(F)cc2F)CC1` gave TAAR1 antag -9.6, V1aR counter -0.4, OXTR agonist -1.5, OXTR potentiate -4.4 and TAAR1 ag -0.2.
Cc1ccc(NC(=O)N2CCCCC2)cc1[N+](=O)[O-] was read as TAAR1 antag 11.1, V1aR counter 4.3, OXTR agonist 0.9, OXTR potentiate -8.2 and TAAR1 ag 6.7.
Screening O=C(CC[C@H]1O[C@@H](n2ccc(=O)[nH]c2=O)[C@H](O)[C@@H]1O)NCc1ccc2c(c1)OCO2 returned TAAR1 antag -28.7 and TAAR1 ag 1.1.
O=C(c1cc(-c2ccccc2Cl)nc2ccc(Br)cc12)N1CCN(c2ccccn2)CC1 was read as TAAR1 antag 59.1*, V1aR counter 0.9, OXTR agonist 0.5, OXTR potentiate -10.7, TAAR1 ag 5.5, TAAR1 nonsel count 30.3*, TAAR1 antag conf 46.8, Ga16 ag counter 9.4 and TAAR1 ag count 21.1.
CNC(=O)c1ccsc1NC(=O)c1sc2ccccc2c1Cl was read as TAAR1 antag 71.3*, V1aR counter 0.2, OXTR agonist 2.8, OXTR potentiate -5.1, TAAR1 ag 10.0, TAAR1 nonsel count 35.4*, TAAR1 antag conf 50.2*, Ga16 ag counter 8.8 and TAAR1 ag count 4.0.
COC(=O)C1=C(C)N(Cc2ccccc2C(F)(F)F)C(=NCc2ccc3c(c2)OCO3)NC1c1cccc(Cl)c1 (stereo not drawn) was read as TAAR1 antag 7.8 and TAAR1 ag 17.3.
Cn1c(N)c(C(=O)COC(=O)C2(c3cccc(F)c3)CCCC2)c(=O)n(C)c1=O was read as TAAR1 antag 63.2*, V1aR counter 3.7, OXTR agonist 1.5, OXTR potentiate -19.8, TAAR1 ag 15.8, TAAR1 nonsel count 31.9*, TAAR1 antag conf 50.6*, Ga16 ag counter 7.6 and TAAR1 ag count 13.2.
Screening CCOCc1c(C(=O)NC2=Nc3ccccc3NC(CC)=C2C(=O)OCC)oc2ccccc12 returned TAAR1 antag 60.9*, V1aR counter 0.6, OXTR agonist -2.0, OXTR potentiate -12.7, TAAR1 ag 13.0, TAAR1 nonsel count 29.7*, TAAR1 antag conf 55.4*, Ga16 ag counter 4.4 and TAAR1 ag count 2.0.
Cc1ccc2[nH]c(=O)c(CN(Cc3ccco3)S(=O)(=O)c3c(C)ccc4nsnc34)cc2c1 was read as TAAR1 antag 33.8, V1aR counter 0.9, OXTR agonist 0.5, OXTR potentiate -18.9 and TAAR1 ag 15.8.
Screening Cc1cccc(NC(=O)c2cc(-c3ccco3)nc3ccccc23)n1 returned TAAR1 antag 54.9*, V1aR counter -0.7, OXTR agonist -2.3, OXTR potentiate -8.3, TAAR1 ag 17.8, TAAR1 nonsel count 27.3*, TAAR1 antag conf 49.9*, Ga16 ag counter 6.9 and TAAR1 ag count 4.9.
Screening CC(C)(C)NC(=O)NC(=O)COC(=O)CCC1CCCC1 returned TAAR1 antag -19.4, V1aR counter 4.4, OXTR agonist -1.9, OXTR potentiate -8.6 and TAAR1 ag -2.8.

Compound activity from PubChem.
